In ChEMBL document CHEMBL6114936, “S-MGBs bearing amidine tail groups are potent, selective antiplasmodial agents” (RSC Med Chem, 2025):
Active and inactive are the calls of the source. The calls are words filed in the database; no cut-off is given here.

Legend:
[1] = Cytotoxicity against HEK293 cells assessed as cell growth inhibition measured after 72 hrs by resazurin dye based fluorescence assay relative to IC50; type: toxicity; conditions: human
How it was run: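 HEK293 cells grown in DMEM with 10% FBS and exposed to compound for 72 h at 37 °C, 5% CO2. Medium was then replaced with 44 μM resazurin, incubated 5–6 h more, and fluorescence read at 530/595 nm. Top concentration 80 μM. Curves were duplicate, 11-point dose response.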

[2] = Selectivity index, ratio of IC50 for HEK293 cells to IC50 for antiplasmodial activity against ring stage chloroquine-sensitive Plasmodium falciparum 3D7; type: toxicity, cell-based; conditions: human, read-out: Ratio IC50
How it was run: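 SI is HEK293 IC50 divided by P. falciparum 3D7 IC50. Parasites were sorbitol-synchronized twice, and rings were exposed 72 h at 37 °C (90% N2, 5% CO2, 5% O2), then DAPI-stained and imaged confocally. […] Where no accurate HEK293 IC50 was obtained, a relative IC50 or the top concentration was used and SI reported as a bound.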

[3] = Selectivity ratio of IC50 for antiplasmodial activity against ring stage chloroquine-resistant Plasmodium falciparum Dd2 to IC50 for antiplasmodial activity against ring stage chloroquine-sensitive Plasmodium falciparum 3D7; type: functional
How it was run: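 Ring-stage P. falciparum Dd2 and 3D7, twice sorbitol-synchronised, in RPMI-1640 with 25 mM HEPES, 5% human AB serum, Albumax II, hypoxanthine. Exposed 72 h at 37 °C (90% N2/5% CO2/5% O2), 11-point dose response. DAPI stain, confocal imaging, % inhibition against in-plate controls, four-parameter IC50. Two independent duplicate runs. Ratio is Dd2 IC50/3D7 IC50.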

DNA [4] = test: Binding affinity to 5'-CGCATATATGCG-3' DNA (unknown origin) assessed as bound as monomer [DS + 1 M] in charge states 5- at 100 uM by native mass spectrometry; type: nucleic-acid assay
How it was run: (§1)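 Final sample: 9 μM DNA, 100 μM KCl, 100 μM S-MGB, 1% DMSO in 150 mM ammonium acetate pH 7. DNA with 1% DMSO and no ligand served as control. Sprayed in negative mode at 1.0–1.2 kV. Free, monomer- and dimer-bound DS species were read by charge state.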

DNA [5] = test: Binding affinity to 5'-CGCATATATGCG-3' DNA (unknown origin) assessed as bound as dimer [DS + 2 M] in charge states 5- and 4- at 100 uM by native mass spectrometry; type: nucleic-acid assay; how it was run: as §1
DNA [6] = test: Binding affinity to 5'-CGCATATATGCG-3' DNA (unknown origin) assessed as appearance of small m/z peak corresponding to free ds DNA oligo at 100 uM by native mass spectrometry; type: nucleic-acid assay; how it was run: as §1

SMILES	IC50 at 72 h [1] [µM]	also measured
CN(C)CCCNC(=O)c1cc(NC(=O)c2cc(NC(=O)c3cc(NC(=N)c4cc5ccccc5cn4)cn3C)cn2C)cn1C	21	
Cn1cc(NC(=O)c2cc(NC(=O)c3ccc(/C=C/C(=O)Nc4ccccc4O)cc3)cn2C)cc1C(=O)NCCC(=N)N	40	
COc1cccc(/C=C/c2ccc(C(=O)Nc3cc(C(=O)Nc4cc(C(=O)NCCCN(C)C)n(C)c4)n(C)c3)cc2)c1	35	selectivity ratio [2]: > 195
Cn1cc(NC(=O)c2cc(NC(=O)c3ccc(/C=C/c4ccc5nsnc5c4)cc3)cn2C)cc1C(=O)NCCN1CCOCC1	11	
Cn1cc(NC(=O)c2cc(NC(=O)c3ccc(NC(=O)c4ccc(F)cc4)cc3)cn2C)cc1C(=O)NCCC(=N)N	35	
CC(C)CCn1cc(NC(=O)c2cc(NC(=O)c3cc(NC(=N)c4cc5ccccc5cn4)cn3C)cn2C)cc1C(=O)NCCCN(C)C	40	
COc1cccc(/C=C/c2ccc(C(=O)Nc3cc(C(=O)Nc4cc(C(=O)NCCN(C)C)n(C)c4)n(C)c3)cc2)c1	20	
CCc1nc(N)nc(N)c1-c1ccc(Cl)cc1 [PYRIMETHAMINE]		Ratio IC50 [3]: >29740
COc1cccc(/C=C/c2ccc(C(=O)Nc3cc(C(=O)Nc4cc(C(=O)NCCC(=N)N)n(C)c4)n(C)c3)cn2)c1	45	Activity (DNA [4]): inactive; Activity (DNA [5]): Active; selectivity ratio [2]: > 336
COc1ccc(/C=C/c2ccc(C(=O)Nc3cc(C(=O)Nc4cc(C(=O)NCCC(=N)N)n(C)c4)n(C)c3)cc2)cc1.O=C(O)C(F)(F)F	40	Ratio IC50 [3]: 1.4
Cn1cc(NC(=O)c2cc(NC(=O)c3ccc(/C=C/c4cccc(F)c4)cc3)cn2C)cc1C(=O)NCCC(=N)N	40	
Cn1cc(NC(=O)c2cc(NC(=O)c3ccc(/C=C/c4ccncc4)cc3)cn2C)cc1C(=O)NCCC(=N)N	40	Activity (DNA [4]): inactive; Activity (DNA [5]): Active; selectivity ratio [2]: > 613
Cn1cc(NC(=O)c2cc(NC(=O)c3ccc(/C=C/c4ccc5ccccc5c4)cc3)cn2C)cc1C(=O)NCCC(=N)N	80	Activity (DNA [4]): Active; Activity (DNA [6]): Active; Activity (DNA [5]): Active; selectivity ratio [2]: > 265
Cn1cc(NC(=O)c2cc(NC(=O)c3ccc(/C=C/c4ccc(F)cc4)cc3)cn2C)cc1C(=O)NCCC(=N)N	40	
CC(C)CCc1sc(NC(=O)c2cc(NC(=O)c3cc(NC(=O)c4cccc(F)c4)cn3C)cn2C)nc1C(=O)NCCCN(C)C	40	
Cn1cc(NC(=O)c2cc(NC(=O)c3ccc(/C=C/c4ccc(C(F)(F)F)cc4)cc3)cn2C)cc1C(=O)NCCN1CCOCC1	40	
Cn1cc(NC(=O)c2cc(NC(=O)c3ccc(NC(=O)c4cccc(F)c4)cc3)cn2C)cc1C(=O)NCCC(=N)N	40	
